bovine MsrA act – bovine MsrA enzyme activators, primary screen, biochemical, absorbance, HTS. Methionine sulfoxide reductase A (Bos taurus). purified bovine MsrA, absorbance read-out. activation, % at 10.6 µM. 360,000 tested, 0.3% active; in the data active = activation above about 7.5%
AI-2 QS modul – Vibrio harveyi AI-2 quorum sensing modulators, primary screen, JMH597 strain, luminescence/OD600 ratio | Vibrio harveyi JMH597 AI-2 luminescence/OD600 ratio, 9 h; hits give low values; strain lacks LuxN and CqsS sensors; 0 = neutral-control median | activity change, % at 7.5 µM | 300,000 tested, 0.4% active; in the data active = activity change below about -75%, passing the limit was not always enough;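 also: luminescence divided by OD600 gain over 9 h not by final OD600 alone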
TbMetRS inhib – T. brucei MetRS inhibitors, primary screen, biochemical, luminescence | methionyl-tRNA synthetase (Trypanosoma brucei brucei) | purified T. brucei MetRS, ATP depletion, Kinase-Glo luminescence | inhibition, % at 11.9 µM | 360,000 tested, 0.4% active;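 active = inhibition above a per-plate cutoff of the control wells' mean inhibition plus 3 SD, cut at about 5.5% in these data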
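technique = Kinase-Glo luminescence, ATP depletion format | system = purified MetRS (methionyl-tRNA synthetase) enzyme from Trypanosoma brucei | timing = 15 min preincubation, 2 h reaction, all 25 °C | evaluation = percent inhibition versus plate control medians | dosing = single dose, 11.9 µM final nominal, 0.9% final DMSO | also added = substrates ATP, L-methionine and bulk Escherichia coli tRNA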
MsrA inhibitor – bovine MsrA enzyme inhibitors, primary screen, biochemical, absorbance, HTS; purified bovine MsrA, absorbance read-out; inhibition, % at 15.5 µM; 360,000 tested, 0.75% active; AID 651718, 2012; in the data active = inhibition above about 4.5%
HTR2A ag – mouse Htr2a agonists via beta-arrestin recruitment, primary screen, cell-based, luminescence; 5-hydroxytryptamine receptor 2A (Mus musculus), P35363; CHO-K1 mHTR2A beta-arrestin complementation; percent of 30 µM serotonin response; activation, % at 7.6 µM; 360,000 tested, 0.66% active;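 active = activation above a run cutoff, the mean activation of all tested compounds plus 3 SD, cut at about 14% in these data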
AHR act – AHR activators, primary screen, cell-based, luminescence, luciferase reporter, human; activation, % at 5 µM; 320,000 tested, 2.5% active; Aryl hydrocarbon receptor (Homo sapiens), P35869; AHR-responsive luciferase reporter cells; in the data active = activation above about 47%
OPRM1 ag – OPRM1 agonists via beta-arrestin recruitment, confirmation, counter-screen for mouse HTR2A agonist project, cell-based, luminescence, single concentration; 2,300 tested, 5.3% active; U2OS OPRM1 beta-arrestin PathHunter; DMSO 0%, DAMGO 9.3 µM 100%; shares compounds with HTR2A ag; activation, % at 9.3 µM;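 active = mean activation above the mean of DMSO-only wells plus 3 SD, cut at about 0.5% in these data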
HTR2A ag conf – mouse HTR2A agonists, beta-arrestin recruitment, confirmation, cell-based, luminescence, CHO-K1 PathHunter, triplicate; shares compounds with HTR2A ag; DMSO 0%, 30 µM serotonin 100%; activation, % at 7.6 µM; 2,300 tested, 19% active;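 active = mean activation across triplicates above the hit threshold derived in the original primary screen, cut at about 15% in these data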
Hits are given with their value; n = inactive; x = no result shown. In the library only some 4.4% were active in any assay of this set; here they are far more common.

SMILES	bovine MsrA act	AI-2 QS modul	TbMetRS inhib	MsrA inhibitor	HTR2A ag	AHR act	OPRM1 ag	HTR2A ag conf
CC(=O)N1CCN(C2=NC(=O)C(=C3CCCCC3)S2)CC1	n	n	n	n	n	n	x	x
CC(C)[C@H](NS(=O)(=O)c1ccc(F)cc1F)C(=O)N1CCC[C@H]1C(=O)NCc1ccccc1	x	x	x	n	x	x	x	x
CC1(C)Oc2ccc(C(=O)NC3CCCC3)cc2N(CC(=O)N2CCOCC2)C1=O	n	n	n	n	n	n	x	x
CCN(CC)c1ccc(NC(=O)C2=CCN(S(=O)(=O)c3ccc(F)cc3)CC2)c(C)c1	n	n	n	n	16.7	n	n	n
Cc1ccc(Oc2ccc(NS(=O)(=O)c3cccc(C(=O)O)c3)cc2)cc1	n	x	n	n	15.4	n	n	n
CN1CCCCC(NC(=O)c2ccc(Cl)cc2Cl)C1=O (centres undefined)	x	x	x	n	x	x	x	x
Cc1cccc(C)c1NC(=O)CN(C)C(=O)CC1OC(=O)c2ccccc21 (centres undefined)	n	n	n	n	18	n	n	n
COc1ccc(-c2cnc3c(NC=O)cc(-c4ccc(C(=O)N5CCOCC5)cc4)cn23)cc1OC	n	x	n	n	17.2	x	n	n
Cn1cc(SCC(=O)Nc2ccc3c(c2)OCO3)c2ccccc21	n	n	n	n	n	n	x	x
CCOc1ccc(N2C(=O)CC(NCCc3c[nH]c4ccccc34)C2=O)cc1 (centres undefined)	n	n	n	n	18.9	n	n	n
Cc1ccc(S(=O)(=O)N2C(=O)/C(=C3\SC(=S)NC3=O)c3ccccc32)cc1	x	n	x	x	x	n	x	x
Cc1ccn2cc(CNS(=O)(=O)c3ccc4c(c3)OCCO4)nc2c1	n	n	n	n	25.7	n	n	n
O=S(=O)(NC1=NCCCCC1)c1cc(F)ccc1F	n	x	n	n	22	n	n	n
Cc1nn2c(-c3ccc(S(=O)(=O)N4CCN(C)CC4)o3)nnc2c2ccccc12	n	n	n	n	n	n	x	x
CC1(C)Cc2c(cnn2-c2cccc(F)c2)C(NC(=O)CSc2ccccn2)C1 (centres undefined)	n	n	n	n	n	n	x	x
Cc1n[nH]c(=S)n(/N=C/c2cccs2)c1=O	n	n	n	n	14	n	n	n
Cc1cccc(C)c1NC(=O)c1cc(S(=O)(=O)N2CCc3ccccc32)cn1C	n	n	n	n	21	n	n	n
CC(=O)Nc1ccc(C(=O)N/C(=C/c2ccccc2)C(=O)Nc2cccc(C(=O)O)c2)cc1	n	n	n	n	n	n	x	x
N#CCSc1ccccc1NC(=O)COC(=O)CCNC(=O)c1ccc([N+](=O)[O-])cc1	n	x	n	n	n	x	x	x
COc1ccc(S(=O)(=O)N2CCOC2CNC(=O)C(=O)NCCc2ccccc2)cc1C (centres undefined)	n	n	n	n	16	n	n	n
O=C(CCS(=O)(=O)c1ccccc1)OCC(=O)N1CCN(S(=O)(=O)c2ccc(Cl)cc2)CC1	n	n	n	n	n	n	x	x
C=C1CC2C3CC[C@@]4(OCOC45COCO5)[C@@]3(C)C(O)CC2[C@@]2(C)CCC(=O)C=C12 (some centres undefined)	n	n	n	n	15	n	n	n
CC1(C)Oc2ccc3ccc(=O)oc3c2/C(=C/Nc2cccc(O)c2)C1=O	n	n	n	n	16.6	n	n	n
Cc1ccc(NC(=O)CNC(=O)Cc2cccc3ccccc23)c(O)c1	n	n	n	n	n	n	x	x
CCOC(=O)[C@]12CCCC=C1N(Cc1ccco1)C(=O)[C@H](CC(=O)NCCCCc1ccccc1)C2	n	x	n	n	n	x	x	x

Compound activity: PubChem, several laboratories
